Sampled rows, rich in hits. Any-hit rate of the full collection: about 2.3%.
CAL PDZ FP-1: CAL PDZ peptide-binding inhibitors, primary screen, biochemical, fluorescence polarization, Cer-tagged CAL PDZ, HTS | Golgi-associated PDZ and coiled-coil motif-containing protein (Homo sapiens), Q9HD26 | purified CAL PDZ, TMR-peptide fluorescence polarization, 1 h | inhibition, % at 20 µM | actives 0.02% (n = 330,000);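 active means highest replicate inhibition of at least 40%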;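 further: plate controls were DMSO neutral control wells for no effect and unlabeled competitor peptide control wells for full effect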
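System: purified tagged CAL PDZ domain construct (CerCALP). Schedule: 1 h incubation at room temperature before polarization reading. Medium: 25 mM sodium phosphate pH 7.4, 150 mM NaCl, TCEP, IgG, Thesit. Read-out: percent inhibition from loss of millipolarization. Measured by: FP readout, S and P plane fluorescence. Probe or stimulus: fluorescent TMR peptide probe.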
SR-BI DiI-HDL act: activators of SR-BI mediated DiI-HDL uptake, primary screen, ldlA[mSR-BI] CHO cells, DiI fluorescence; activation, % at 12.5 µM; AID 504775, 2011; actives 0.096% (n = 320,000); 3 h; 100 = double the neutral-control signal;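 active means mean replicate activation of at least 60% and every replicate at or above 60%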;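 further: 0% = median plate neutral-control signal and 100% = twice that signal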
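Test system: SR-BI-overexpressing, LDLR-lacking CHO cells; Also added: labelled HDL, 10 µg/mL; Measured by: bottom-read cell fluorescence after medium removal, ex 550/em 595 nm; Timing: 3 h uptake period with compound, 37 °C; Buffer or medium: F12, 0.5% BSA, 25 mM HEPES; Doses: single compound concentration, delivered by pin transfer.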
ATG4B inh: ATG4B protease inhibitors, primary screen, biochemical, fluorescence, uHTS; Cysteine protease ATG4B (Homo sapiens), Q9Y4P1; ATG4B cleavage of LC3-PLA2, NBD-HPC fluorescence, 1 h; inhibition, % at 8.33 µM; actives 0.51% (n = 340,000); in the data active means inhibition above about 40%
SR-BI HDL uptake: inhibitors of SR-BI mediated HDL lipid uptake, primary screen, ldlA[mSR-BI] cells, fluorescence, single point; Scavenger receptor class B member 1 (Mus musculus), Q61009; ldlA[mSR-BI] CHO cells, DiI-HDL uptake fluorescence, 3 h; inhibition, % at 12.5 µM; actives 0.96% (n = 320,000);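 active means mean replicate inhibition of at least 70% and a set share of replicates each scoring 70 or more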;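 further: 0% = median of neutral control wells and 100% = median of positive control wells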
Target sequence (Q61009 whole entry, looked up): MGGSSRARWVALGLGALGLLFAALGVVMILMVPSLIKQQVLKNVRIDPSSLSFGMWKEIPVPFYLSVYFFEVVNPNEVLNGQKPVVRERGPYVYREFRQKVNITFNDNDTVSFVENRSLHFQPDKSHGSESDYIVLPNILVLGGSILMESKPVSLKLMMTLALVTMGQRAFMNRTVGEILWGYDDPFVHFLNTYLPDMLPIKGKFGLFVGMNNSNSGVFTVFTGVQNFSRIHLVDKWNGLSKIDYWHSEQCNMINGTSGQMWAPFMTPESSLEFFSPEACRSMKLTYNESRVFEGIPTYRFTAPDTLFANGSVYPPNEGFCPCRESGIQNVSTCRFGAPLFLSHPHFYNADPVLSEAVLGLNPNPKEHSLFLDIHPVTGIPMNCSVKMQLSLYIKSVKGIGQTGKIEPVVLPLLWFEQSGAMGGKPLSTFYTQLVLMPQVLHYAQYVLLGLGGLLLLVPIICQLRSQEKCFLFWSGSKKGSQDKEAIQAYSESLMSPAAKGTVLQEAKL
CAL PDZ FP-2: untagged CAL PDZ binding inhibitors, primary screen, biochemical, fluorescence polarization, HTS; purified CAL PDZ, TMR-peptide fluorescence polarization, 1 h; inhibition, % at 24.9 µM; actives 0.92% (n = 300,000); AID 602252, 2012;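 active means mean inhibition of at least 30% with at least half of replicates also reaching 30%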;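 further: 0% = DMSO neutral control and 100% = excess unlabeled competitor peptide PRC23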
Starred values were filed as active, the others as inactive.

What do the screens show for `O=C(Nc1ccc(-c2csc(Nc3cccc(C(F)(F)F)c3)n2)cc1)c1cc([N+](=O)[O-])cc(C(F)(F)F)c1`?
CAL PDZ FP-1: 0; SR-BI DiI-HDL act: -92; ATG4B inh: -6; SR-BI HDL uptake: 92*; CAL PDZ FP-2: -1

How did CC1(C)C2CCC1(C)C(SC(=N)N)C2 (stereo not given) do in these assays?
CAL PDZ FP-1: -1; SR-BI DiI-HDL act: -13; ATG4B inh: -8; SR-BI HDL uptake: 13; CAL PDZ FP-2: -3

How did CCOc1ccc(C(=O)Nc2cccc(-c3cc4ccccc4oc3=O)c2)cc1[N+](=O)[O-] do in these assays?
CAL PDZ FP-1: -2; SR-BI DiI-HDL act: -80; ATG4B inh: 4; SR-BI HDL uptake: 80*; CAL PDZ FP-2: -2

What do the screens show for `CCc1cc(Br)ccc1NC(=S)NCCc1ccccc1`?
CAL PDZ FP-1: -3; SR-BI DiI-HDL act: -76; ATG4B inh: 12; SR-BI HDL uptake: 76*; CAL PDZ FP-2: -2

What do the screens show for `Cc1ccc(C(=O)N(C)CC(=O)Nc2cccc(C)c2C)o1`?
CAL PDZ FP-1: -3; SR-BI DiI-HDL act: 40; ATG4B inh: -6; SR-BI HDL uptake: -40; CAL PDZ FP-2: 2

What do the screens show for `COc1ccc(CN2CCNC(=O)C2CC(=O)NCc2cc(C)n(C)n2)c(F)c1` (stereo not given)?
CAL PDZ FP-1: -1; SR-BI DiI-HDL act: -6; ATG4B inh: 2; SR-BI HDL uptake: 6; CAL PDZ FP-2: -3

How did O=C(NC(=S)NC1CCN(Cc2ccccc2)CC1)c1ccc(F)cc1 do in these assays?
CAL PDZ FP-1: -1; SR-BI DiI-HDL act: -10; ATG4B inh: -3; SR-BI HDL uptake: 10; CAL PDZ FP-2: -1

What do the screens show for `O=C(Oc1ccccc1Cl)C1CCN(C(=O)c2ccc(F)cc2)CC1`?
CAL PDZ FP-1: -2; SR-BI DiI-HDL act: 11; ATG4B inh: -15; SR-BI HDL uptake: -11; CAL PDZ FP-2: -1

Results for Cn1nc(C(F)(F)F)c2cc(C(=O)Nc3ccc(F)cc3)sc21 ?
CAL PDZ FP-1: -3; SR-BI DiI-HDL act: -76; ATG4B inh: -2; SR-BI HDL uptake: 76*; CAL PDZ FP-2: -2

How did Cc1cc(NC(=O)CSc2nc3cc(Cl)ccc3c(=O)n2C(C)C)no1 do in these assays?
CAL PDZ FP-1: -1; SR-BI DiI-HDL act: -11; ATG4B inh: -10; SR-BI HDL uptake: 11; CAL PDZ FP-2: -4

Results for CCc1ccc(C(=O)COC(=O)c2cc([N+](=O)[O-])ccc2N2CCOCC2)cc1 ?
CAL PDZ FP-1: -3; SR-BI DiI-HDL act: -81; ATG4B inh: -4; SR-BI HDL uptake: 81*; CAL PDZ FP-2: -4

How did O=C1c2ccccc2C(=Nc2ccccc2)C1c1cccc(Br)c1 (stereo not given) do in these assays?
CAL PDZ FP-1: -3; SR-BI DiI-HDL act: -81; ATG4B inh: 2; SR-BI HDL uptake: 81*; CAL PDZ FP-2: -4

How did COC(=O)c1cc2c(n1S(=O)(=O)c1ccc(C)cc1)C(=O)C(=O)c1[nH]cc(C(=O)OCc3ccccc3)c1-2 do in these assays?
CAL PDZ FP-1: 2; SR-BI DiI-HDL act: -88; ATG4B inh: -13; SR-BI HDL uptake: 88*; CAL PDZ FP-2: 5

Results for CCCCN1C(=O)/C(=C2/Sc3ccccc3N2C)S/C1=N\c1ncn[nH]1 ?
CAL PDZ FP-1: 1; SR-BI DiI-HDL act: -83; ATG4B inh: 3; SR-BI HDL uptake: 83*

What do the screens show for `Cc1ccc(-c2cc(C(F)F)nc(NCC3CCCO3)n2)cc1` (stereo not given)?
CAL PDZ FP-1: -1; SR-BI DiI-HDL act: 223*; ATG4B inh: 4; SR-BI HDL uptake: -224; CAL PDZ FP-2: -3

How did C=CC(=O)NCc1ccc(-c2csnn2)cc1 do in these assays?
CAL PDZ FP-1: 1; SR-BI DiI-HDL act: 5; ATG4B inh: 1; SR-BI HDL uptake: -5; CAL PDZ FP-2: 57*

Results for Cn1c(C(=O)NN)cc2cc(Oc3ccccc3)ccc21 ?
CAL PDZ FP-1: -1; SR-BI DiI-HDL act: -79; ATG4B inh: 5; SR-BI HDL uptake: 79*; CAL PDZ FP-2: 0

Results for COC(=O)CSc1nc(-c2ccc(F)cc2)cc(C(F)(F)F)n1 ?
CAL PDZ FP-1: -1; SR-BI DiI-HDL act: -23; ATG4B inh: -2; SR-BI HDL uptake: 23; CAL PDZ FP-2: -1

How did Cc1ccc(C)c(Nc2c([N+](=O)[O-])cc(C(=O)N3CC(=O)Nc4ccccc43)cc2[N+](=O)[O-])c1 do in these assays?
CAL PDZ FP-1: 0; SR-BI DiI-HDL act: -72; ATG4B inh: -6; SR-BI HDL uptake: inconclusive; CAL PDZ FP-2: -1

Results for CC(=O)c1cccc(NC(=O)c2csc3c2CCCCC3)c1 ?
CAL PDZ FP-1: -1; SR-BI DiI-HDL act: -50; ATG4B inh: -6; SR-BI HDL uptake: 50; CAL PDZ FP-2: -2

How did CC(c1cccs1)N(Cc1ccco1)C(=S)Nc1ccccc1Cl (stereo not given) do in these assays?
CAL PDZ FP-1: -1; SR-BI DiI-HDL act: -20; ATG4B inh: -2; SR-BI HDL uptake: 20; CAL PDZ FP-2: 7

How did COc1cc(NC(=O)c2ccccc2Cl)ccc1NC(=O)c1cccs1 do in these assays?
CAL PDZ FP-1: -3; SR-BI DiI-HDL act: -67; ATG4B inh: 5; SR-BI HDL uptake: 67; CAL PDZ FP-2: -2

What do the screens show for `CSc1nc2ccc(Cl)cc2[nH]1`?
CAL PDZ FP-1: -2; SR-BI DiI-HDL act: 3; ATG4B inh: -3; SR-BI HDL uptake: -3

What do the screens show for `CN(CCC1CCOCC1)C(=O)CC1C(=O)NCCN1Cc1ccoc1` (stereo not given)?
CAL PDZ FP-1: 1; SR-BI DiI-HDL act: 24; ATG4B inh: -3; SR-BI HDL uptake: -24; CAL PDZ FP-2: -3

What do the screens show for `COC(=O)CSc1nnc(CNC(=O)c2ccc(OC)c(OC)c2)n1C`?
CAL PDZ FP-1: -2; SR-BI DiI-HDL act: 24; ATG4B inh: -7; SR-BI HDL uptake: -24; CAL PDZ FP-2: 38*

Results for CN(C(=O)c1cccc(NC(=O)Cc2cccc(NC(=O)C3CCCN(C(=O)C4CCCCC4)C3)c2)c1)C1CC1 (stereo not given) ?
CAL PDZ FP-1: -1; SR-BI DiI-HDL act: -58; ATG4B inh: -9; SR-BI HDL uptake: 58; CAL PDZ FP-2: -2

Results for O=C(COc1ccc(F)c(Cl)c1)N1CCN(c2ccccn2)CC1 ?
CAL PDZ FP-1: -2; SR-BI DiI-HDL act: 11; ATG4B inh: 1; SR-BI HDL uptake: -11; CAL PDZ FP-2: -3

What do the screens show for `CCOC(=O)C1CCN(C(=O)/C=C/c2ccc(S(=O)(=O)N3CCOCC3)cc2)CC1`?
CAL PDZ FP-1: -1; SR-BI DiI-HDL act: 63*; ATG4B inh: -7; SR-BI HDL uptake: -63; CAL PDZ FP-2: -5

How did COc1ccccc1CN1C(=O)[C@@H]2Cc3c([nH]c4ccccc34)C(C)(C)N2C1=O do in these assays?
CAL PDZ FP-1: 0; SR-BI DiI-HDL act: -76; ATG4B inh: -7; SR-BI HDL uptake: 76*; CAL PDZ FP-2: -21

How did COc1ccc(C(=O)NC=C2C(=O)OC(C)(C)OC2=O)cc1 do in these assays?
CAL PDZ FP-1: 0; SR-BI DiI-HDL act: 30; ATG4B inh: 11; SR-BI HDL uptake: -30; CAL PDZ FP-2: -4

Source: PubChem BioAssay (several laboratories)
